Results as given in ChEMBL document CHEMBL4513216, “Probing the Open Global Health Chemical Diversity Library for Multistage-Active Starting Points for Next-Generation Antimalarials” (ACS Infect Dis, 2020).

Assay: Toxicity liver stage against HepG2, at 10uM
Type: cell-based
Set-up: test concentration 10 uM, cell line HepG2-A16-CD81EGFP
Conditions: human, HepG2-A16-CD81EGFP cells; read-out: INHIBITION
Procedure, shortened: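 Uninfected HepG2-A16-CD81EGFP cells, 3 × 10^3 per well, 1536-well, plated on prespotted compound at 10 μM final, parasite-free screening media added to match infected plates; puromycin 10 μM positive, DMSO 0.5% negative; run in parallel with 48 h PbLuc assay at 37 °C, 5% CO2; viability by CellTiter-Glo luminescence, normalized to controls.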

| SMILES | cytotoxicity at 10 µM [%] |
| --- | --- |
| O=C(CCc1cscn1)N1CCCC(n2ccnc2)C1 (centres undefined) | -3.03 |
| CC(C(=O)NCc1ccc(N2CCCC2)nc1)S(C)(=O)=O (centres undefined) | -13.4 |
| Cc1nn(C(C)C)c(C)c1NC(=O)c1ccccc1 | -11.7 |
| Cc1n[nH]c(C)c1CCCN(C)Cc1c[nH]nc1-c1ccc(F)cc1 | 3.45 |
| Cc1cc(C(=O)N2CCCC(n3ccnc3)C2)c(C)n1C1CC1 (centres undefined) | 1.19 |
| CCOC(=O)CNC(=O)C1OC(c2ccccc2)=NN1C(C)=O (centres undefined) | 0.53 |
| C=C1C(C)(C)[C@@H]2CC[C@]1(C(=O)N1CCC(n3cc(CCO)nn3)CC1)C2 | -4.28 |
| O=C(NCc1csc(Br)c1)N1CCOCC1 | -7.45 |
| COCC(=O)N1CC[C@@H]2O[C@H](COCc3csc(C)n3)CC[C@@H]21 | -85.8 |
| N#Cc1ccccc1N1CCC(Nc2nccnc2C#N)CC1 | 12.9 |
| CN(CC(F)(F)F)C(=O)Cn1cc(NC(=O)C(C)(C)C)cn1 | 3.04 |
| Cc1cccc(CN2Cc3[nH]nc(COCCO)c3C2)n1 | 0.442 |
| COc1cccc(-c2noc(C3CCN(Cc4ccccc4F)C3)n2)c1 (centres undefined) | -2.06 |
| CCOC1CC2(CCN(CCO)CC2)c2ccc(C)cc21 (centres undefined) | 9.01 |
| O=C(c1ccncc1)N1CCN2C[C@H](Oc3cccnc3)C[C@H]2C1 | 2.83 |
| Cc1ncsc1CCC(=O)N1CCN(CCn2cncn2)CC1 | 3.21 |
| Cc1n[nH]c(C)c1-c1cnc(CC2CCN(C(C)C)CC2)cn1 | 22.3 |
| CCCS(=O)(=O)N1C[C@@H]2CN(Cc3cnn(C)c3)CCO[C@@H]2C1 | 0.835 |
| Cc1cc(C)n(CC2CCCN2C(=O)c2ccc(NC3CC3)nc2)n1 (centres undefined) | 6.53 |
| Cc1occc1C(=O)N1CCc2c(CNS(C)(=O)=O)cncc2C1 | 8.68 |
| COc1ccccc1NC(=O)N(CCO)Cc1ccsc1 | -1.05 |
| CN(Cc1cnn(C)c1)C(=O)CN1CCCCC1Cn1cncn1 (centres undefined) | 17.5 |

| SMILES | cytotoxicity at 10 µM [%] |
| --- | --- |
| Cc1nn(C)c(C)c1C(C(=O)O)N1CC=C(c2ccccc2)CC1 (centres undefined) | -2.11 |
| CCNC(=O)N(Cc1ccoc1)C1CCCCC1 | -0.986 |
| O=C(NCC1CC1)[C@@H]1CC[C@@H]2[C@@H](CCN2Cc2ccco2)O1 | 4.62 |
| O=c1[nH]c(CCN2CCCC2Cn2cccn2)nc2ccccc12 (centres undefined) | -8.05 |
| CNC(=O)c1cc2c(nc1NC(C)C)CCNCC2 | 0.102 |
| O=C1N(c2ccsc2)CCC12CCCN(CC1CC1)C2 (centres undefined) | -79.4 |
| CCc1noc(CN(CC)Cc2cc3cc(C)ccc3[nH]c2=O)n1 | 2.7 |
| Cn1nccc1C(=O)N1CCC(n2cc(-c3ccsc3)nn2)CC1 | -3.44 |
| CCc1ccc(C(=O)NC2CCN(c3ccn(C)n3)C2)o1 (centres undefined) | -0.577 |
| Cc1ccc(NC2CCN(C(=O)c3cc(C)sc3C)CC2)nn1 | -5.59 |
| Cc1nccn1-c1ccc(CNC(=O)c2ccc(O)nc2)cn1 | 1.75 |
| CCn1c(O)c(C(C)=O)c2cc(C)ccc21 | -8.24 |
| CCc1ccc(C2NCCc3cc4c(cc32)OCCO4)cc1 (centres undefined) | -6.63 |
| O=C(NC1CC1)c1cc(NC(=O)N2CCCC(O)C2)ccc1Cl (centres undefined) | -15.5 |
| COCC[C@]1(O)CCN(C(=O)C2CCN(C3CCCC3)CC2)C[C@H]1C | -0.292 |
| COc1ccc(CN2CCOC[C@H]2c2nc(-c3ccncc3)c[nH]2)cc1 | -0.588 |
| O=C(CCN1CCOC1=O)N(Cc1ccncc1)CC1CCCO1 (centres undefined) | 0.606 |
| CN(C)CCN1CCOCC2(CCCN(C(=O)c3cccn3C)C2)C1 (centres undefined) | 4.87 |
| Cc1cc(C)c2c(c1)C(NC(=O)CSCc1ccncc1)CCO2 (centres undefined) | 4.17 |
| COCCN1C(=O)C2(CCC(C(=O)Nc3ccc(F)cc3)CC2)N=C1C (centres undefined) | 9.7 |
| CCn1nc(C)c2ncnc(N(C)C)c21 | 3.18 |
| O=C(O)[C@]12CCCN(CC3CCOC3)C[C@H]1CN(c1ncccn1)C2 (some centres undefined) | -104 |

| SMILES | cytotoxicity at 10 µM [%] |
| --- | --- |
| CC(=O)c1cc(CN2C[C@@H](NS(=O)(=O)N(C)C)[C@H](C(C)C)C2)cs1 | -7.79 |
| CCn1cnnc1C1CCN(C(=O)c2cc(F)ccc2OC)CC1 | -3.35 |
| Cc1cnc2[nH]c(C(F)(F)F)c(CN3CCSCC3)c2c1 | 13.3 |
| NC(=O)CC1CCN(C(=O)NCc2ccc(-c3ccn[nH]3)cc2)CC1 | -2.38 |
| c1cc(-c2nnc(C3CCCN(CC4CCCCC4)C3)o2)ccn1 (centres undefined) | -12.1 |
| CS(=O)(=O)N1CCO[C@@H]2CN(Cc3ccc(F)cc3)C[C@@H]2C1 | 4.74 |
| Cc1ccc(=O)n(CC2(O)CCN(Cc3ccsc3)CC2)n1 | 0.642 |
| CO[C@H]1CCN(C(=O)c2ccc3oc(C)cc3c2)C[C@@]12CCCO2 | 25.9 |
| CCc1cnc(C)nc1NCC(O)CN1CCCCCC1 (centres undefined) | 3.26 |
| CCc1nc(CN2CCCC(N(C)Cc3cnc(C)cn3)C2)no1 (centres undefined) | -5.66 |
| CN1CCC(N(C)C[C@H]2CC[C@@H](Cc3ccc4occc4c3)O2)CC1 | -9.27 |
| Cc1ccccc1Cc1nc(CSc2nnc(N)n2C2CC2)no1 | 18 |
| Cc1noc2nc3c(c(C(=O)/N=c4\[nH]ncs4)c12)CCC3 | -0.493 |
| CCCn1ccnc1CN1CCC(Oc2ccc(Cl)cc2)(C(=O)O)CC1 | 3.47 |
| COCc1cc(N2CCOC(c3ccc(Cl)c(Cl)c3)C2)ncn1 (centres undefined) | 0.635 |
| c1cnn(CCNCc2cnc(N3CCOCC3)nc2)c1 | -1.73 |
| COc1ccc(CN2CCC3(CC2)CCN(CC2CC2)C3=O)cc1 | 8.18 |
| O=C(c1cscn1)N1CC[C@@H]2[C@@H]1CCN2CC1CCOCC1 | 5.3 |
| CCc1ccc(OCC(O)CN2CCN(CC)CC2)cc1 (centres undefined) | -6.54 |
| CCn1cc2c(n1)C(COC)CN(C(=O)CCOc1ccccc1)C2 (centres undefined) | 0.234 |
| CN(C)CCn1c(=O)oc2ccc(NC(=O)CSc3ccccc3)cc21 | -3.51 |
| N#Cc1cccc(NC2CC(=O)N(Cc3cccc(F)c3)C2)n1 (centres undefined) | -94.2 |

| SMILES | cytotoxicity at 10 µM [%] |
| --- | --- |
| CCc1cc(C)c(C(=O)N2CCCC(c3nnn[nH]3)C2)o1 (centres undefined) | 1.02 |
| CC1(C)Cc2cc(-c3cncn3CCNC3CCS(=O)(=O)C3)ccc2O1 (centres undefined) | 2.95 |
| CS(=O)(=O)N1CC2(CCN(c3nccs3)CC2)c2ccccc21 | 0.933 |
| CCC(=O)N1CCCN(c2cncc(-n3nc(C)cc3C)n2)CC1 | -8.44 |
| COCCCOc1ccc(C(=O)N(C)CCC(C)C)cn1 | 6.19 |
| COCCCn1ccc(NC(=O)NCc2cccc(N(C)C)c2)n1 | 2.4 |
| Cc1noc(NCc2ccc(F)cc2F)n1 | -4.49 |
| CC(CN1CCC2(CC1)c1nc[nH]c1CCN2S(C)(=O)=O)C(F)(F)F (centres undefined) | -8.51 |
| CNC(=O)c1cccc(CCNS(C)(=O)=O)c1 | 13.4 |
| CNCc1ccc([C@@H]2CN(C(C)=O)C[C@H]2C(=O)N(C)C)cc1 | 3 |
| Cn1cccc1CN1CCC2(CCCN(C(=O)c3cccnc3)C2)CC1 | -147 |
| COCCNS(=O)(=O)c1cccc2c1CN(C(=O)c1ccccc1)CC2 | 5.54 |
| O=C(Nc1ccc(-c2ccccc2)cn1)C1CCN(C(=O)C2CC2)CC1 | -14.8 |
| CNC(=O)[C@@H]1C[C@H]2CN(c3ncccn3)C[C@H]2N1C(C)C | 9.72 |
| Cc1ccc2c(c1)Oc1ncccc1C(=O)N2 | 5.15 |
| Cc1ccccc1CN(C)C(=O)Cn1nc(-c2ccc(F)cc2)oc1=O | -19.3 |
| Cc1ccsc1-c1cc(C(=O)O)cc(S(=O)(=O)NCc2ccccn2)c1 | -63.8 |
| CC(C)CNC(=O)[C@H]1CCS(=O)(=O)[C@@H]2CN(Cc3ccc(F)cc3)C[C@H]12 | 1.26 |
| Cc1cc(C)c2c(N3CCN(C(=O)N(C)C)CC3)ncnc2n1 | -1.18 |
| OCC(O)CSCc1ccc(Cl)cc1Cl (centres undefined) | -148 |
| c1ccc(CN2Cc3ccnn3CC(COCc3cccnc3)C2)nc1 (centres undefined) | -146 |
| CC(C)NC(=O)N1CCN(C(=O)NC(C)C)CC2(CNC(=O)C2)C1 | 3.3 |

| SMILES | cytotoxicity at 10 µM [%] |
| --- | --- |
| c1ccc(-c2cnc(CNCC3CCCN3c3cccnn3)o2)cc1 (centres undefined) | 1.56 |
| Cc1nnc(NC(=O)NCCCN2CCC(C(N)=O)CC2)s1 | 5.61 |
| COc1cccc(OCC(=O)NS(=O)(=O)c2ccc(C)s2)c1 | -5.87 |
| CCC(CC)NC(=O)CN1CCSCC1 | -8.98 |
| Cc1oc(C)c(C(=O)NCc2ccccc2S(=O)(=O)N(C)C)c1C | 1.97 |
| CCCN(c1ccccc1C(=O)O)S(=O)(=O)c1ccc2ccccc2c1 | -2.32 |
| CCc1csc(C2CCCN(C(=O)c3ccco3)C2)n1 (centres undefined) | 2.56 |
| O=C([C@H]1C[C@H]2OCC[C@H]2N(CC2CCOCC2)C1)N1CCCC1 | -0.972 |
| CCc1cc(C)c(C(=O)N2CCCC2CC(=O)c2cnn(C)c2)o1 (centres undefined) | 5.22 |
| O=C(C1CCC1)N1CCO[C@H]2[C@H](OCCCn3cccn3)CC[C@@H]21 | 16.7 |
| CSc1ccc(C(=O)C2CCCN(C(=O)CCn3cncn3)C2)cc1 (centres undefined) | -12.2 |
| COc1cccc(CNC2CCc3ccc(C)cc32)n1 (centres undefined) | 4.37 |
| CNc1nc(C2CCCN2C(C)=O)nc2c1CN(C1CCCC1)CC2 (centres undefined) | -9.44 |
| Cc1cc(C)n(C2CCCN(C(=O)CCCc3ccccn3)C2)n1 (centres undefined) | -16.3 |
| CCN1CCCn2c(nc(CNC(=O)c3cnoc3C)cc2=O)C1 | 6.13 |
| CC1CCCN(CCNC(=O)c2scnc2Cl)C1 (centres undefined) | -6.06 |
| Cc1cc(N2CCC(N(C)C(=O)c3cccs3)CC2)nc(C)n1 | 6.74 |
| c1ccc(CO[C@@H]2CN(Cc3cccnc3)[C@@H]3COC[C@@H]32)nc1 | -98.7 |
| C[C@@]1(O)CCN(C2CCOCC2)C[C@H]1n1ccc(=O)[nH]c1=O | 4 |
| CC(C)n1nc(O)c2c1NC(=O)CSC2c1cnn(C)c1 (centres undefined) | -5.28 |
| CC(C)c1noc(-c2ccc(NC(=O)NCC(O)C(C)C)cc2)n1 (centres undefined) | -7.03 |
